Source: ChEMBL document CHEMBL4680086, “Antiangiogenic Effect of (±)-Haloperidol Metabolite II Valproate Ester [(±)-MRJF22] in Human Microvascular Retinal Endothelial Cells” (J Med Chem, 2016)
≈ marks a conversion by molar mass, not a printed value. One block for each molecule: values may come before it. Calls of active or inactive are those of the source. The rule behind the calls is not given here.

How the values were obtained:
[1] = (§1) Cytotoxicity in HREC assessed as reduction in cell counts at 5 uM incubated for 72 hrs under basal conditions by Trypan blue dye exclusion assay; type: functional, Homo sapiens; set-up: scale not given: the % may be the effect or the level left
Procedure, shortened: (§2)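 HRECs grown in medium with 1% FBS under basal conditions, no VEGF-A. Exposure 24 or 72 h. Read-out is the count of live cells excluding dye in a Trypan blue exclusion test.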

[2] = Cytotoxicity in HREC assessed as reduction in cell viability incubated for 48 hrs by MTT assay; type: functional; details: Homo sapiens
Procedure, shortened: (§3)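 HREC were exposed to the test agent for 24, 48, 72 or 96 h. Viability was measured by MTT, and IC50 values were derived for each time point.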

[3] = tested on: HREC; assay: Suppression of VEGF-A-induced angiogenesis in HREC assessed as reduction of the ramification number at 5 uM incubated for 24 hrs in presence of 2 uM sigma1 selective agonist (+)-pentazocine by Matrigel based tube formation assay; type: functional, tissue-based; details: Homo sapiens
Procedure, shortened: (§4)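 HREC were plated on Matrigel with VEGF-A stimulation. Emerging branch points (ramifications) from cell bodies were counted by phase-contrast imaging.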

[4] = Cytotoxicity in HREC assessed as reduction in cell viability incubated for 96 hrs by MTT assay; type: functional; details: Homo sapiens; procedure, shortened: as §3
[5] = tested on: HREC; assay: Suppression of VEGF-A-induced cell migration in HREC assessed as effect on crossing cells count at 5 uM incubated for 24 to 72 hrs in presence of 1 to 2 uM sigma2 receptor antagonist AC927 by wound healing assay; type: functional; details: Homo sapiens, time 24-72 hrs
[6] = Stability in pH 7.4 buffer by HPLC analysis; type: physicochemical
Procedure, shortened: (§5)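 Chemical stability was tested at 37 °C in aqueous buffer at pH 1.3 (non-enzymatic simulated gastric fluid) or pH 7.4.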

[7] = Cytotoxicity in HREC assessed as reduction in cell viability at 5 uM incubated for 24 hrs by MTT assay; type: functional, Homo sapiens
Procedure, shortened: (§6)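 HREC viability measured by MTT test after compound exposure for 24, 48, 72 or 96 h, with concentrations up to 200 μM.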

[8] = tested on: HREC; assay: Effect on cell migration of in HREC at 5 uM incubated for 24 to 72 hrs by wound healing assay; type: functional; details: Homo sapiens, time 24-72 hrs
Procedure, shortened: (§7)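 A scratch wound was made in a confluent HREC monolayer, which was then kept in 1% FBS medium, either basal or with VEGF-A 80 ng/mL. (+)-Pentazocine (1 or 2 μM) was added where indicated. Wound-edge cell advancement was scored as a percentage at 24 and 72 h after the scratch.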

[9] = target: Histone deacetylase (Homo sapiens) (UniProt Q13547+O15379+Q9UBN7+Q92769+Q9UQL6+Q8WUI4+Q9BY41+Q96DB2+P56524+Q9UKV0+Q969S8); assay: Inhibition of HDAC in human HeLa cell extracts at 5 uM using fluorescently labeled HDAC substrate
[10] = (§8) Cytotoxicity in HREC assessed as reduction in cell counts at 5 uM incubated for 24 hrs under basal conditions by Trypan blue dye exclusion assay; type: functional, Homo sapiens; set-up: scale not given: the % may be the effect or the level left; procedure, shortened: as §2
[11] = tested on: HREC; assay: Cytotoxicity in HREC assessed as reduction in cell viability at 5 uM incubated for 72 hrs in presence of 1 uM sigma1 selective agonist (+)-pentazocine by MTT assay; type: functional; details: Homo sapiens
Procedure, shortened: (§9)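 HREC were co-incubated for 72 h with the test agent plus either the σ1 agonist (+)-pentazocine (1 μM) or the σ2 ligand AC927 (1 μM). Viability was read by MTT test.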

[12] = target: D(2) dopamine receptor (Rattus norvegicus, UniProt P61169); assay: Displacement of [3H]-spiperone from DRD2 in rat striatum by scintillation counting; type: tissue-based
Chain of D(2) dopamine receptor (P61169 whole entry): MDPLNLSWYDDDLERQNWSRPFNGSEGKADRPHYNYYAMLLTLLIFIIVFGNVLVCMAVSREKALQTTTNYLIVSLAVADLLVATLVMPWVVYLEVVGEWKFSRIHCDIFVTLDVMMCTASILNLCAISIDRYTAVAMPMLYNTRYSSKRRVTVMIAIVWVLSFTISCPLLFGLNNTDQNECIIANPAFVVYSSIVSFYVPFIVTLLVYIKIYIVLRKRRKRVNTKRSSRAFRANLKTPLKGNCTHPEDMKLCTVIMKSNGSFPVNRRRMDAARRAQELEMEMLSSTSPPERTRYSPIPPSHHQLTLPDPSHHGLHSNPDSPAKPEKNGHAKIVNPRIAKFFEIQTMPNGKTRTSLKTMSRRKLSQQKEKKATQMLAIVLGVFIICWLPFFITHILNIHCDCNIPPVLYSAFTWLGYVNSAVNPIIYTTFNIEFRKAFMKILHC

[13] = Stability in human plasma assessed as compound hydrolysis at 37 degC by HPLC analysis; type: ADME, cell-free
Procedure, shortened: (§10)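 Compound was incubated in rat or human plasma, and ester hydrolysis was followed. The rate was expressed as the observed rate constant kobs.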

[14] = Cytotoxicity in HREC assessed as reduction in cell viability at 5 uM incubated for 72 hrs by MTT assay; type: functional, Homo sapiens; procedure, shortened: as §6
[15] = Displacement of [3H]-DTG from sigma2 receptor in guinea pig brain membranes by scintillation counting; type: cell membranes, Cavia porcellus, Cell membrane
[16] = Solubility in water incubated for 1 hr by HPLC analysis; type: physicochemical
[17] = target: Sigma non-opioid intracellular receptor 1 (Cavia porcellus, UniProt Q60492); assay: Displacement of [3H]-pentazocine from sigma1 receptor in guinea pig brain membranes by scintillation counting; type: cell membranes, Cell membrane
Chain of Sigma non-opioid intracellular receptor 1 (Q60492 whole entry): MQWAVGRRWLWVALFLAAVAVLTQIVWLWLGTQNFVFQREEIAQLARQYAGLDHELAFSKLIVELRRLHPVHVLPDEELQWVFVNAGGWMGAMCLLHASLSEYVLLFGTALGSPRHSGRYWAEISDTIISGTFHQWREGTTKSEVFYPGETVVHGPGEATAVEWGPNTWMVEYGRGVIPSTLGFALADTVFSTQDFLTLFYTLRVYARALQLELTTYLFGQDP

[18] = Stability in pH 1.3 buffer by HPLC analysis; type: physicochemical; procedure, shortened: as §5
[19] = (§11) Suppression of VEGF-A-induced cell migration in HREC assessed as crossing cells count at 5 uM incubated for 72 hrs by wound healing assay (reference value: 26%); type: functional, Homo sapiens
[20] = Cytotoxicity in HREC assessed as reduction in cell viability incubated for 24 hrs by MTT assay; type: functional; details: Homo sapiens; procedure, shortened: as §6
[21] = Suppression of VEGF-A-induced pro-angiogenesis in HREC assessed as alive cell number count at 5 uM incubated for 24 hrs by Trypan blue dye exclusion assay (reference value: 52%); type: functional, Homo sapiens
[22] = (§12) Suppression of VEGF-A-induced cell migration in HREC assessed as crossing cells count at 5 uM incubated for 24 hrs by wound healing assay (reference value: 63%); type: functional, Homo sapiens
[23] = tested on: HREC; assay: Suppression of VEGF-A-induced cell migration in HREC assessed as effect on crossing cells count at 5 uM incubated for 24 to 72 hrs in presence of 1 to 2 uM sigma1 selective agonist (+)-pentazocine by wound healing assay; type: functional; details: Homo sapiens, time 24-72 hrs; procedure, shortened: as §7
[24] = Cytotoxicity in HREC assessed as reduction in cell viability at 5 uM incubated for 72 hrs in presence of 1 uM sigma2 receptor antagonist AC927 by MTT assay; type: functional, Homo sapiens
Procedure, shortened: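 HRECs co-incubated with compound and the σ2 ligand AC927 (1 μM) for 72 h. Cell viability read by MTT test.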

[25] = Suppression of VEGF-A-induced pro-angiogenesis in HREC assessed as alive cell number count at 5 uM incubated for 72 hrs by Trypan blue dye exclusion assay (reference value: 42%); type: functional, Homo sapiens
[26] = tested on: HREC; assay: Suppression of VEGF-A-induced angiogenesis in HREC assessed as reduction of the ramification number at 5 uM incubated for 24 hrs in presence of 2 uM sigma2 selective antagonist AC927 by Matrigel based tube formation assay; type: functional, tissue-based; details: Homo sapiens; procedure, shortened: as §4
[27] = Cytotoxicity in HREC assessed as reduction in cell viability incubated for 72 hrs by MTT assay; type: functional; details: Homo sapiens; procedure, shortened: as §3
[28] = (§13) Suppression of VEGF-A-induced angiogenesis in HREC assessed as reduction of the ramification number at 5 uM incubated for 24 hrs by Matrigel based tube formation assay; type: functional, Homo sapiens; set-up: scale not given: the % may be the effect or the level left
Procedure, shortened: (§14)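 HRECs plated on Matrigel in the presence of VEGF-A. Emerging branch points (ramification number) from tube formation were quantified by phase-contrast imaging.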

[29] = target: D(3) dopamine receptor (Rattus norvegicus, UniProt P19020); assay: Displacement of [3H]-7-OH-DPAT from DRD3 in rat olfactory tubercle by scintillation counting; type: tissue-based
Chain of D(3) dopamine receptor (P19020 whole entry): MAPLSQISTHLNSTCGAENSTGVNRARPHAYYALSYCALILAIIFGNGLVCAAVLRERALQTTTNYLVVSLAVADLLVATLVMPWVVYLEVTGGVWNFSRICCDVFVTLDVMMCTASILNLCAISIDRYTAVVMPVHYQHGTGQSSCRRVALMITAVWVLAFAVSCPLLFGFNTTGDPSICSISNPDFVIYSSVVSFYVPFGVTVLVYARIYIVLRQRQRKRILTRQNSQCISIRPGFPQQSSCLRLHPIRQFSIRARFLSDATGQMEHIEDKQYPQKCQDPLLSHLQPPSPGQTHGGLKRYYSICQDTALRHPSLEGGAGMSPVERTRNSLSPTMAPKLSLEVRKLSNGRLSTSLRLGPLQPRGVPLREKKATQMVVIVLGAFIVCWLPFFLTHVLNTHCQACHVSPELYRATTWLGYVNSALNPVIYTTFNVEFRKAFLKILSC

[30] = Stability in rat plasma assessed as compound hydrolysis at 37 degC by HPLC analysis; type: ADME, cell-free; procedure, shortened: as §10
[31] = tested on: HREC; assay: as §1; type: functional; details: Homo sapiens; procedure, shortened: as §2
[32] = tested on: HREC; assay: Cytotoxicity in HREC assessed as reduction in cell viability by MTT assay; type: functional; details: Homo sapiens, TDE = time-dependent effect; procedure, shortened: as §3
[33] = Cytotoxicity in HREC assessed as reduction in cell viability at 20 uM incubated for 72 hrs by MTT assay; type: functional, Homo sapiens; procedure, shortened: as §6
[34] = tested on: HREC; assay: as §8; type: functional; details: Homo sapiens; procedure, shortened: as §2
[35] = tested on: HREC; assay: Cytotoxicity in HREC assessed as reduction in cell viability at 20 uM incubated for 72 hrs in presence of 1 uM sigma1 selective agonist (+)-pentazocine by MTT assay; type: functional; details: Homo sapiens; procedure, shortened: as §9
[36] = tested on: HREC; assay: Cytotoxicity in HREC assessed as reduction in cell viability at 20 uM incubated for 72 hrs in presence of 1 uM sigma2 receptor antagonist AC927 by MTT assay; type: functional; details: Homo sapiens; procedure, shortened: as §9
[37] = tested on: HREC; assay: as §11; type: functional; details: Homo sapiens
[38] = Cytotoxicity in HREC assessed as reduction in cell viability at 200 uM incubated for 24 hrs by MTT assay; type: functional, Homo sapiens; procedure, shortened: as §6
[39] = tested on: HREC; assay: as §12; type: functional; details: Homo sapiens
[40] = tested on: HREC; assay: Effect on cell migration of in HREC at 2 uM incubated for 24 to 72 hrs by wound healing assay; type: functional; details: Homo sapiens, time 24-72 hrs
[41] = tested on: HREC; assay: Suppression of VEGF-A-induced cell migration in HREC assessed as effect on crossing cells count at 2 uM incubated for 24 to 72 hrs by wound healing assay; type: functional; details: Homo sapiens, time 24-72 hrs
[42] = tested on: HREC; assay: as §13; type: functional; details: Homo sapiens; procedure, shortened: as §14

SMILES: CCCC(CCC)C(=O)OC(CCCN1CCC(O)(c2ccc(Cl)cc2)CC1)c1ccc(F)cc1 (racemic)
- Activity [1]: 52%
- IC50 ([2]; read-out: IC50): 11.1 µM
- IC50 ([2]; read-out: pIC50 (converted)): 11.1 µM
- Activity [3]: inactive
- IC50 ([4]; read-out: IC50): 10.6 µM
- IC50 ([4]; read-out: pIC50 (converted)): 10.6 µM
- Activity [5]: Active
- half-life [6]: 134 h
- Activity [7]: 28%
- Activity [8]: inactive
- inhibition [9]: inactive
- Activity [10]: 32%
- Activity [11]: inactive
- Ki [12]: > 5 µM
- Stabilty [13]: Stable
- Activity [14]: 25%
- Ki [15]: 0.124 µM
- solubility at 1 h [16]: 1.4 mg/mL (≈ 2780 µM)
- Ki [17]: 0.013 µM
- half-life [18]: 129 h
- Activity [19]: 24%
- IC50 ([20]; read-out: IC50): 10.5 µM
- IC50 ([20]; read-out: pIC50 (converted)): 10.5 µM
- Activity [21]: 28%
- Activity [22]: 55%
- Activity [23]: inactive
- Activity [24]: 18%
- Activity [25]: 30%
- Activity [26]: Active
- IC50 ([27]; read-out: IC50): 10.1 µM
- IC50 ([27]; read-out: pIC50 (converted)): 10.1 µM
- Activity [28]: 67%
- Ki [29]: > 5 µM
- Stabilty [30]: Unstable

SMILES: OC(CCCN1CCC(O)(c2ccc(Cl)cc2)CC1)c1ccc(F)cc1 (racemic) [HYDROXYHALOPERIDOL]
- Activity [31]: inactive
- Activity [32]: Tde
- IC50 ([2]; read-out: IC50): 128 µM
- IC50 ([2]; read-out: pIC50 (converted)): 128 µM
- IC50 ([4]; read-out: IC50): 56.6 µM
- IC50 ([4]; read-out: pIC50 (converted)): 56.6 µM
- Activity [33]: 29%
- Activity [8]: inactive
- Activity [34]: inactive
- Activity [35]: inactive
- Ki [15]: 0.0024 µM
- Activity [36]: inactive
- Activity [37]: inactive
- IC50 ([20]; read-out: IC50): > 200 µM
- Activity [38]: <50%
- Activity [39]: inactive
- IC50 ([27]; read-out: IC50): 68.7 µM
- IC50 ([27]; read-out: pIC50 (converted)): 68.7 µM
- Ki [29]: 1.02 µM

SMILES: O=C(CCCN1CCC(O)(c2ccc(Cl)cc2)CC1)c1ccc(F)cc1 [HALOPERIDOL]
- IC50 ([4]; read-out: IC50): 2.28 µM
- IC50 ([4]; read-out: pIC50 (converted)): 2.29 µM
- Activity [40]: inactive
- Activity [41]: inactive
- Activity [42]: inactive

- Ki [15]: > 10 µM
- Ki [17]: > 10 µM
SMILES: CCCC(CCC)C(=O)O [VALPROIC ACID]
- Activity [31]: inactive
- IC50 ([2]; read-out: IC50): 1450 µM
- IC50 ([2]; read-out: pIC50 (converted)): 1450 µM
- IC50 ([4]; read-out: IC50): 1480 µM
- IC50 ([4]; read-out: pIC50 (converted)): 1480 µM
- Activity [8]: inactive
- Activity [34]: inactive
- Activity [37]: inactive
- IC50 ([20]; read-out: IC50): 1220 µM
- IC50 ([20]; read-out: pIC50 (converted)): 1220 µM
- Activity [39]: inactive
- IC50 ([27]; read-out: IC50): 1390 µM
- IC50 ([27]; read-out: pIC50 (converted)): 1390 µM
